# Measured values taken from ChEMBL document CHEMBL4513216, “Probing the Open Global Health Chemical Diversity Library for Multistage-Active Starting Points for Next-Generation Antimalarials” (ACS Infect Dis, 2020).
# Test: Toxicity liver stage against HepG2, at 10uM
# Format: cell-based
# Set-up: test concentration 10 uM, cell line HepG2-A16-CD81EGFP
# Conditions: human, HepG2-A16-CD81EGFP cells; read-out: INHIBITION
# Procedure, shortened: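 Uninfected HepG2-A16-CD81EGFP cells, 3 × 10^3 per well, 1536-well, plated on prespotted compound at 10 μM final, parasite-free screening media added to match infected plates; puromycin 10 μM positive, DMSO 0.5% negative; run in parallel with 48 h PbLuc assay at 37 °C, 5% CO2; viability by CellTiter-Glo luminescence, normalized to controls.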
row,Compound,cytotoxicity at 10 µM [%]
1,CC(=O)N1CCS(=O)(=O)[C@@H]2CCN(S(=O)(=O)CC(C)C)CC[C@@H]21,6.1
2,COC(=O)N1CCCCC1C(=O)N1CCC(c2ccncc2)CC1 (stereo unspecified),11.7
3,CCOC(=O)[C@]12CCCN(Cc3cccs3)C[C@H]1CN(C(C)C)C2,12.2
4,CSCCCN1CCn2nc(CNC(C)=O)cc2C1,-13.6
5,COC(=O)CCCn1ccnc1-c1ccccc1,-4.65
6,Cc1sc(C(=O)NS(C)(=O)=O)cc1-c1ccc(F)cc1,2.53
7,CC(C)CCNc1nc(C(=O)NC2CC2)cs1,0.461
8,COCCn1cc(NCc2c[nH]nc2C(C)(C)C)cn1,-2.35
9,CNC(=O)Cn1ccc2ccc(NC(=O)C(C)C)cc21,0.153
10,CCCOc1cc(C)ccc1NC(=O)NCCNC(=O)C(C)C,8.31
11,CCC(NC(=O)NCc1ccoc1C)c1c(C)nn(C)c1C (stereo unspecified),-1.44
12,Cc1cc(C)n(CC2CCCCN2CCc2ccncc2)n1 (stereo unspecified),-7.07
13,Cn1nnc2c(N3CC(C(=O)NCc4ccccc4F)C3)ncnc21,0.447
14,CC(C)CS(=O)(=O)CCNc1ncccn1,-2.43
15,CC1(C)CN(Cc2nnc(-c3cccnc3)o2)CC[C@]1(C)O,-10.2
16,Cc1cnc(NCC(C)(C)N2CCN(C)CC2)nc1,-4.52
17,CCN1CCCN(C(=O)c2ccc(NC(=O)CC(C)C)c(C)c2)CC1,-8.04
18,CN1CCCC(c2cccc(CCC(=O)NCC3(C)COC3)n2)C1 (stereo unspecified),-8.24
19,CN(CC(=O)NC(Cc1ccsc1)c1cccnc1)Cc1ccccn1 (stereo unspecified),3.9
20,O=C(C1CC1)N1CCCCCC1C1CCN(c2ncccn2)CC1 (stereo unspecified),-9.56
21,O=C(CSCc1ccncc1)NCC1CCN(C2CC2)C1 (stereo unspecified),0.224
22,Cc1ccn2cc(C(=O)N3CCCC3c3c(C)nn(C)c3C)nc2c1 (stereo unspecified),3.2
23,O=C1N(Cc2ccc(Cl)cc2)CCC12CCCNC2 (stereo unspecified),-10.8

row,Compound,cytotoxicity at 10 µM [%]
1,CSc1ccccc1NC(=O)c1ccc(N2CCOCC2)nn1,0.951
2,COc1cccn(CC(=O)N2CCCC3(CCOCC3)C2)c1=O,8.78
3,Cc1ccccc1OCC1CCCN(C(=O)CNC(=O)N(C)C)C1 (stereo unspecified),-4.46
4,CC(C1CCN(Cc2ccc(OC(F)F)cc2)CC1)N1CCOCC1 (stereo unspecified),-2.38
5,Cc1cc(N2CCC(c3ncc[nH]3)CC2)nc(N)n1,-7.54
6,CC(CCc1ccccc1)NC(=O)CN1CCOCC1 (stereo unspecified),4.17
7,CC1CCCN(c2ccccc2OCC(=O)N2CCOCC2)C1 (stereo unspecified),-22.3
8,CC(C)N(CCS(C)(=O)=O)Cc1csc(Cc2ccc(Cl)cc2)n1,-40.6
9,CC(=O)NC(CC(=O)Nc1ccc(C)cn1)c1ccccc1 (stereo unspecified),-12.5
10,CC(C)COC1CCN(C(=O)c2ccc(C(F)(F)F)[nH]c2=O)CC1,0.0436
11,CNc1cncc(C2CCCN2c2cc(C)ncn2)n1 (stereo unspecified),-23.3
12,Cc1ccc(CN2CC[C@H]3C[C@H](C(=O)N(C)C)O[C@H]3C2)cc1,1.94
13,CCOCC1CN(C(=O)c2cscn2)Cc2nnn(CC3CC3)c21 (stereo unspecified),1.9
14,Cc1cnccc1-n1nc(C(C)C)nc1CS(C)(=O)=O,0.999
15,COc1ccc(Cl)cc1CS(=O)(=O)Cc1nc(C)no1,-2.53
16,Cc1nc(-c2ccc(S(=O)(=O)N3CCOCC3)cc2)co1,-9.52
17,O=C(CCc1cncc(F)c1)NS(=O)(=O)c1ccc(F)cc1F,-7.49
18,Cc1occc1CNC(=O)C1(C)CCCN(C(=O)c2ccccc2)C1 (stereo unspecified),-7.01
19,CCc1ccc(CNCC2CCN(CCO)CC2)cc1,-6.73
20,C[C@@H]1CN(C(=O)c2cccn2C)C[C@]12CCN(c1ccsc1)C2=O,-83.8
21,CCn1ccnc1CN1CCN(CC(=O)NC(=O)NC2CC2)CC1,-3.3
22,O=C(c1ccc(=O)[nH]c1)N1C[C@H]2CC[C@@H](C1)N(Cc1ccccc1)C2,-100
23,CC(=O)Nc1nc2c(s1)C(C)(C)Nc1ccccc1S2,-7.08

row,Compound,cytotoxicity at 10 µM [%]
1,O=C(NCC1CCN(C(=O)c2ccoc2)CC1)c1ccccc1Br,-12.3
2,COc1ccc(CNC(=O)CNc2cc3c(cc2Cl)OCCCO3)cc1,3.25
3,CCn1cc(CN2CCCN(C(=O)c3sccc3C#N)CC2)cn1,-6.41
4,CCN(CC)S(=O)(=O)c1ccc(CNc2cc(C)nc(C)n2)cc1,-5.83
5,Cc1ccccc1CC(=O)N1C[C@@H](O)[C@H](N2CCOCC2)C1,-4.05
6,COc1cc(CNC(c2ccccc2)c2nccn2C)cc(OC)c1 (stereo unspecified),-6.69
7,COc1ccc(CN(C)C(=O)NCc2c(C)cc(C)nc2OC)cc1,-7.11
8,COc1c(C2CCCN2C(=O)c2ccc3[nH]cnc3c2)c(C)nn1C (stereo unspecified),-8.04
9,Cc1cc(S(C)(=O)=O)c(C)c(S(=O)(=O)N2CCCC(C)C2)c1 (stereo unspecified),22.6
10,O=C(C1CC(=O)N(c2ccccc2Br)C1)N1CCN(CC(F)(F)F)CC1 (stereo unspecified),7.29
11,COc1ccc(C(=O)N2C[C@@H](CN3CCCC3)[C@@H](CO)C2)c(C)c1,-7.21
12,CC(C)c1cc(C(=O)N(Cc2ccncc2)CC2CCCO2)no1 (stereo unspecified),15.6
13,Cc1ncsc1CN1C[C@@H]2CCCO[C@@H]2[C@H](Nc2ccccn2)C1,2.31
14,COc1c(C)cnc(CN2CCn3c(C)nnc3C2)c1C,-4.97
15,CC(NC(=O)N1CCSC(C)(C)C1)c1noc(-c2ccccc2)n1 (stereo unspecified),-22.3
16,Cc1nc(CN2C[C@@H]3CN(C(=O)c4ccoc4C)C[C@@H]3C2)cs1,-144
17,CCOC(=O)CC1CCCCN1C(=O)c1cccc2ccnn12 (stereo unspecified),-105
18,Cn1cnc2c1C(COCc1cccnc1)N(Cc1ccccn1)CC2 (stereo unspecified),-13.3
19,COc1ccc(NC2CCCN(Cc3cnc(N(C)C)s3)C2)cc1OC (stereo unspecified),3.46
20,CCN(CC)C(=O)Cn1c(-c2ccc(Cl)cc2)nc(C)c(CCO)c1=O,2.62
21,CC(=O)N1[C@H](Cn2cncn2)C[C@@H]2CN(S(C)(=O)=O)CC[C@@H]21,-10.9
22,Cc1ncc(CN(C)C(=O)Nc2cccc(N3CCNC3=O)c2)s1,9.97
23,CCn1nc(C)c2ncnc(NCCCn3ccnc3)c21,10.3

row,Compound,cytotoxicity at 10 µM [%]
1,COC[C@@]12CC[C@@H](N3CCOCC3)C[C@H]1CCN(c1cnccn1)C2,4.76
2,COc1ccc(CCN2CCc3c(nc(C4CC4)n3C)C2)cc1,-0.729
3,CCS(=O)(=O)N1CCC2(CC1)CCn1c(-c3cnn(C)c3)cnc12,-138
4,CC(c1ncc(C(C)(C)C)o1)N1CCN(Cc2ccco2)CC1 (stereo unspecified),5.3
5,O=C(N[C@@H]1CN(Cc2c[nH]nc2-c2ccccc2)C[C@H]1O)c1cc[nH]n1,2.8
6,CC(C)COCCC(=O)Nc1cccnc1-n1cncn1,1.28
7,CC(C)N1CCCC2(CCN(C(=O)CCCn3cccn3)C2)C1=O (stereo unspecified),0.264
8,CCOc1ncccc1CNC(=O)Nc1ccccc1,-4.87
9,c1ccc(Cn2cc(CNCC3CNc4ccnn4C3)cn2)cc1 (stereo unspecified),-11.6
10,CN(C)Cc1cnc(CC2CCN(CCc3ccccc3)CC2)cn1,-6.07
11,Cn1nc2c(cc1=O)CN(Cc1coc(-c3cccs3)n1)CC2,-11.1
12,CC(=O)N1CCCC1c1nccnc1Nc1ncccn1 (stereo unspecified),-1.2
13,COc1ccc(NC(=O)Cn2nc(C)c(C(C)=O)c2C)cc1,-3.66
14,Cc1ccccc1C1(C(=O)NCCN2CCOCC2)CCOCC1,-3.07
15,Cc1nc(C)n(C2CCCN(C(=O)COCc3ccccc3)C2)n1 (stereo unspecified),-11
16,Cc1ccccc1C(C)NC(=O)CSCC#N (stereo unspecified),-10.2
17,COc1ccccc1NC(=O)CCNC(=O)c1ccoc1,1.66
18,Cc1nc(C)n(C2CCCN(C(=O)Cc3n[nH]c4ccccc34)C2)n1 (stereo unspecified),-11.7
19,CC(C)CCNC(=O)NC(C)c1nncn1C (stereo unspecified),-9.9
20,CN(C)c1ncccc1CNC(=O)NCc1ccc(Cl)s1,9.21
21,CN(C)c1cc(CNC(=O)c2ccccc2Cl)ccn1,-8.28
22,Cc1c(CN2CC[C@@H](N3CCC(O)CC3)[C@H](O)C2)[nH]c2ccc(F)cc12,4.07
23,O=C(c1ccco1)N1CCO[C@@H]2CN(c3ccccc3)CC[C@@H]2C1,-67.7

row,Compound,cytotoxicity at 10 µM [%]
1,COC(=O)C(NC(=O)C1CC1)c1cc(F)ccc1F (stereo unspecified),-4.64
2,CC(C)c1nc2c(n1C)CCN(Cc1nc(-c3ccsc3)no1)C2,-6.46
3,COCCNC(=O)[C@@]12CCO[C@@H]1CCN(Cc1scnc1C)C2,-10.6
4,CC(C)OCCCNC(=O)[C@@]12CNC[C@@H]1CN(S(C)(=O)=O)C2,6.99
5,CN1CC(c2ccccc2)CC12CCN(C(=O)c1c(Cl)cnn1C)CC2 (stereo unspecified),-17
6,NC(=O)CC1CCN(C(=O)NCC2(c3ccccc3F)CC2)CC1,35.2
7,CN1CC(c2ccccc2)CC12CCN(C(=O)c1ccc(Cl)cn1)CC2 (stereo unspecified),3.62
8,O=C(NCC1(CO)CC1)c1ccccc1F,9.99
9,COCCSCC(=O)NCc1ccnc(N(C)C)c1,9.88
10,CCOc1nc2cccnc2n(CC(=O)NCCOC)c1=O,-7.84
11,CCN1CCCC1CNC(=O)Cc1c(C)n[nH]c1-c1ccc(OC)cc1 (stereo unspecified),-3.72
12,O=C(NCC1(O)CCOCC1)c1ccn(-c2ccccc2F)n1,-0.636
13,c1cc(C2CCN(c3cnccn3)CC2)ncn1,2.64
14,COc1c(Br)cccc1CCNC(=O)c1ccon1,-2.88
15,CC(C)(N)C(=O)N1CCC(c2nccnc2Oc2cccc(F)c2)CC1,-13.2
16,COc1ncc(NCc2ccc(F)cc2)cc1C(N)=O,-0.976
17,O=C(NCCn1ccnc1C1CCOC1)c1cccnc1 (stereo unspecified),-0.757
18,COc1ccc(OC)c2c(C)cc(N(C)Cc3cc(C)on3)nc12,1.42
19,CC(=O)N1N=C(c2ccco2)OC1C(=O)N(C)CCc1ccccc1 (stereo unspecified),-0.0253
